# Screening results (PubChem)
# The list is not random: actives were taken first. Their share in the collection is about 1.7%.
# T cell HTS – modulates CD8 T cell binding to vesicles | 2C CD8+ T cell-vesicle binding, flow cytometry; stronger effect = lower value | 330,000 tested, 0.068% active | response (vesicle binding), % at 7 µM;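 active = response, share of CD8 T cells binding vesicles, and their 90th percentile fluorescence all below set limits, cut at about 80% in these data, passing the limit was not always enough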;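 also: values below 100% mean blocked vesicle binding to the CD8+ T cells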
#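 incubation = binding step 1.5 h, 37 °C, antibody labelling 20 min, ice | test system = 2C mouse CD8+ T cells | read-out basis = percent CD8+ FL2 mean versus row control | controls = Peptide-free naked vesicles (low) and QL9 vesicles with 0.7% DMSO vehicle (high) | detection = flow cytometry of vesicle-bound cells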
# Vif inh – inhibitors of HIV Vif. HEK293T cells, Vif self-association by quenched fluorescence, imaging, 24 h. inhibition, % at 7.49 µM. 340,000 tested, 0.35% active; in the data active = inhibition above about 50%, passing the limit was not always enough; inconclusive = no clear call, values can overlap the other calls; inactive = below about 31%
# DSG3 Ab inh – blocks pemphigus antibody binding to human desmoglein-3; DSG3-coupled beads, scFv-anti-DSG3-GFP binding, flow cytometry; stronger effect = lower value; binding (percent of control), % at 10 µM; 310,000 tested, 0.48% active; AID 588358;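 active = binding more than 3 SD below its plate's average and above zero; inconclusive = below that plate limit but binding exactly zero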;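 also: hits lower antibody fragment binding to DSG3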
# Target sequence (P32926 whole entry, looked up, the tested form may be a part): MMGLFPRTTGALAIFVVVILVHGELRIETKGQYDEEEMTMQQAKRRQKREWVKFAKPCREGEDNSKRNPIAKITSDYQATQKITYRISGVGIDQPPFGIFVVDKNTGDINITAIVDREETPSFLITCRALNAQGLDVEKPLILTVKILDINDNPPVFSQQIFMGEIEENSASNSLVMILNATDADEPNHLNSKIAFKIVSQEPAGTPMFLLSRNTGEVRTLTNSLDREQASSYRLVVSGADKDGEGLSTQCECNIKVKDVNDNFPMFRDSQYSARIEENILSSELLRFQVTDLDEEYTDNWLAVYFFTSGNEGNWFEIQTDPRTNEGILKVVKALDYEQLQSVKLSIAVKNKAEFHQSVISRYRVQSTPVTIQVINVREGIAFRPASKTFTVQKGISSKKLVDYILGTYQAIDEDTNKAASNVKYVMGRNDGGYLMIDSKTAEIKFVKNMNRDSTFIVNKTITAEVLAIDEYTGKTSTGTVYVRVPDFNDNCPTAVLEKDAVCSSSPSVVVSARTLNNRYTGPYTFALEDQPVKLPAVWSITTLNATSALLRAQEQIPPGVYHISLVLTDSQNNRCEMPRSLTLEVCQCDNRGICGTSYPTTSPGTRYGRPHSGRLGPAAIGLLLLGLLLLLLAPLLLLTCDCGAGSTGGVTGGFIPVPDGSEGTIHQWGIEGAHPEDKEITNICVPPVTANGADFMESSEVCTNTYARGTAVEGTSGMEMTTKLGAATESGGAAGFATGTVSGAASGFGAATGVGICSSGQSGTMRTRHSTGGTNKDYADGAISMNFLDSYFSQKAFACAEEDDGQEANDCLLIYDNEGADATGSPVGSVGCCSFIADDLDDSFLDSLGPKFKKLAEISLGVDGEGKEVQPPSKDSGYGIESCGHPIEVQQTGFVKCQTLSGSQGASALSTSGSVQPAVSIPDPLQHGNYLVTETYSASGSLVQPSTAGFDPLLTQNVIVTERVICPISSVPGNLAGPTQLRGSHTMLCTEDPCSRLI
# Myeloid diff 2 – promotes myeloid progenitor differentiation. ER-HoxA9 myeloid progenitors, lysozyme-GFP differentiation, flow cytometry. 360,000 tested, 1% active. calls only at 10 µM;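 active = normalized GFP-positive differentiation at or above the plate's own cutoff, the solvent-only control mean plus 3 SD; inconclusive = no clear call, values can overlap the other calls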;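 also: cells exposed to compound for four days before flow analysis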
# * hit, by the source's call; i = inactive; ? = inconclusive; . = no result given; + = active, no number; ! = a repeat was not active.
SMILES,T cell HTS,Vif inh,DSG3 Ab inh,Myeloid diff 2
CN(C)Cc1ccccc1CNC(=O)c1ccc(Cl)c(S(=O)(=O)NC2CC2)c1,.,4,107,i
COCCNC(=O)c1cc2c(-c3ccccc3F)nn(C)c2s1,173,16,102,i
Cc1cc(C(=O)c2ccc3ccccc3c2)c(C)o1,103,-6,105,i
CC(NC(=O)Cc1ccc(F)cc1)c1ccccc1 (configuration not stated),64*,15,101,i
COc1ccc2c(c1OC)OCC2C (configuration not stated),.,1,104,i
COc1ccc(CC(=O)Nc2ccc(/C(C)=N/NC(=O)c3cccc([N+](=O)[O-])c3)cc2)cc1,342,-1,78*,i
CCN1C(=O)Nc2cccc3cccc1c23,238,8,104,i
CCc1cccc2cc3c(N)c(C(=O)Nc4ccc(S(=O)(=O)N5CCCC5)cc4)sc3nc12,687,68*,114,+
CN(C(=O)COC(=O)c1nn(C)c(=O)c2ccccc12)c1c(N)n(Cc2ccccc2)c(=O)[nH]c1=O,131,10,103,i
Fc1ccc(NCc2n[nH]c(=S)n2Cc2ccccc2)cc1,445,62*,102,i
Cc1cc(OC(=O)c2ccccc2C)c([N+](=O)[O-])c(=O)[nH]1,396,-4,112,i
Cc1nc(NC(=O)/C=C/c2ccccc2)sc1C(=O)Nc1ccccc1Cl,715,-2,78*,i
CCC(C(=O)NC1CCCC1)n1c(-c2ccncc2)nc2ccccc21 (configuration not stated),.,.,.,i
Nc1c(S(=O)(=O)c2ccccc2)cnc2c(-c3ccc(F)cc3)cnn12,298,0,-18*,i
CSCC[C@H](NC(=O)OC(C)(C)C)C(=O)NCC1CCC(C(=O)N[C@@H](Cc2ccccc2)C(=O)O)CC1 (some centres not stated),79,-6,105,+
O=C1CS/C(=N/N=C/c2cccs2)N1Cc1ccc(F)cc1,545,-3,70*,i
CCOc1ccc(CNC(=O)C2CCN(S(=O)(=O)N3CCC(C)CC3)CC2)cc1OC,.,.,100,i
CCC(C)[C@H](NC(=O)NC1CCCc2ccccc21)C(=O)O (some centres not stated),495,0,99,+
Cc1ccc(NC(=S)/C(=C(\[O-])c2ccc(C)c([N+](=O)[O-])c2)[n+]2ccccc2)cc1C,148,.,.,.
CC(C)(COC(=O)c1ccccc1)N1CC2CCC(C1)O2,.,-2,92,i
CC1Cc2nc(SCC(=O)c3ccccc3)n(Cc3ccccc3)c(=O)c2S1 (configuration not stated),332,-9,101,+
O=C(NNS(=O)(=O)c1ccccc1[N+](=O)[O-])c1ccccc1Cl,914,0,107,+
C#CCOCCOCCOCCNc1nc(N2CCN(C(=O)CCCCCCCCCCNC(=O)[C@H]([C@@H](C)CC)n3cc(CCCCCN)nn3)CC2)nc(N2CCN(C(=O)CCCCCCCCCCNC(=O)[C@H]([C@@H](C)CC)n3cc(CCCCN=C(N)N)nn3)CC2)n1,534,+,160,i
CCOc1ccc(-n2nc3ccc(NC(=O)c4ccc5c(c4)OCCO5)cc3n2)cc1,209,-4,5.0*,i
COCCNc1nc(NCCN2CCNC2=O)c2sc(-c3ccccc3)cc2n1,.,6,.,i
SMILES,T cell HTS,Vif inh,DSG3 Ab inh,Myeloid diff 2
Cc1ccc(S(=O)(=O)N2[C@@H](c3ccc(Cl)cc3)C(C(=O)O)=C[C@H]2CC2CCCC2)cc1,298,.,114,+
S=C(NCc1ccccc1)NCc1ccccc1Cl,165,0,95,i
O=C(Nc1ccc(F)c(Cl)c1)C1Cc2c(-c3ccco3)ccnc2O1 (configuration not stated),.,-10,.,i
c1ccc(-c2nnc(-c3ccncc3)nc2-c2ccccc2)cc1,119,3,87,i
C=CCN1C(=O)C(Cc2ccc(F)cc2)S/C1=N/N=C/c1cccs1 (configuration not stated),608,-10,103,i
CCOc1ccc2nc(N3CCC(C(=O)N4CCN(C(=O)c5ccco5)CC4)CC3)sc2c1,250,-5,106,i
O=C(O)CC1NC(=S)N(Cc2ccccc2)C1=O (configuration not stated),.,4,99,i
COc1cc(C)ccc1OCC(=O)OCC(=O)NCC1CCCCC1,250,-4,105,i
COc1cc(CNc2ccc3[nH]c(=O)[nH]c3c2)cc(Br)c1OCc1ccc(F)cc1,142,27,98,+
CCC1(C2C=COC=C2)NC(=O)NC1=O (configuration not stated),.,-7,.,i
CC1CC(=O)C(C(C2=C(O)CC(C)CC2=O)c2ccccc2)=C(O)C1 (configuration not stated),.,3,113,i
CC(=O)Oc1cc(O)c2c(=O)c(OC(C)=O)c(-c3ccc(OC(C)=O)c(OC(C)=O)c3)oc2c1,65*,-14,105,i
NC(=O)c1ccc(NC(=O)c2cccc(Oc3ccccc3)c2)cc1,220,-9,96,i
O=C(Nc1cnn(Cc2ccc(F)cc2)c1)c1cc(-c2cccs2)on1,308,57*,100,i
N#Cc1cccc(NC(=O)CSc2ccc3c4c(cccc24)C(=O)c2ccccc2-3)c1,355,.,180,+
O=C(Cc1ccc(-n2c(=O)[nH]c3ccsc3c2=O)cc1)N1CCN(c2ccc(Cl)cc2)CC1,i,6,105,+
COCCCn1c(=O)/c(=C\c2ccccc2OC(F)F)s/c1=C(/C#N)C(N)=O,303,139*,93,i
Cc1ncc(C(=O)O)c(C(=O)O)c1N,486,62*,89,i
CCn1c(CNC(=O)c2ccccc2F)nnc1SCC(=O)NC1CCCCC1,224,-15,84,i
COc1ccc(SCC(O)Cn2c3ccccc3c3ccccc32)c(OC)c1 (configuration not stated),.,.,.,+
CC(C)C[C@H]1CNC(=S)N1C[C@H]1CCCN1C[C@H](Cc1ccccc1)N1C[C@H](Cc2ccc(O)cc2)N(CC2CCCCCC2)C1=S,.,23,.,+
N#Cc1ccsc1NC(=O)COC(=O)c1ccc2ccccc2c1,230,5,63*,i
Cc1ccc(S(=O)(=O)N2C[C@@H](C)[C@]3(C2)[C@H](O)[C@H](OC(=O)Nc2c(C)noc2C)C[C@H]2C(=O)N(c4ccccc4)C(=O)[C@H]23)cc1,.,-1,.,i
O=C(CCn1nc(-c2ccc(Cl)cc2)c2ccccc2c1=O)NN1CCOCC1,897,4,82*,i
CCc1ccc(/C=C/C(=O)C2C(=O)c3ccccc3C2=O)cc1,308,-1,109,+
SMILES,T cell HTS,Vif inh,DSG3 Ab inh,Myeloid diff 2
CCOC(=O)NC1(C(F)(F)F)N=C(c2ccccc2)NC1=O (configuration not stated),181,3,?,i
CN1CCN(c2ncnc3c2ncn3[C@H]2CN(Cc3ccc4c(c3)OCO4)C[C@@H](CO)O2)CC1,.,-11,.,i
CCN(CC(=O)Nc1c(F)cccc1F)C(=O)c1csc2c1CCCC2,i,-5,104,i
Cc1ccc2nc3c(cc2c1)c(NS(=O)(=O)c1ccccc1)nn3CC(C)C,506,5,83*,i
Cc1cccc(C)c1NC(=O)Nc1nnc([C@H]2C[C@H](O)[C@@H](CO)O2)s1,.,?,.,i
CCOC(=O)C1CCCN(C(=O)c2cccc(C(F)(F)F)c2)CC1 (configuration not stated),.,10,.,i
O=C(N/N=C\c1cccc([N+](=O)[O-])c1O)C1COc2ccccc2O1 (configuration not stated),386,-5,31*,i
